Measurements pooled from the literature.
CDK2: Cyclin-dependent kinase 2 (CDK2, Homo sapiens, UniProt P24941)
CDK2 with cyclin A: Cyclin-dependent kinase 2, with cyclin A (CDK2, Homo sapiens, UniProt P24941)
CDK2 with cyclin E: Cyclin-dependent kinase 2, with cyclin E (CDK2, Homo sapiens, UniProt P24941)

SMILES	target	test	conditions	measurement	result
Cc1nc(N2CC[C@@H](O)C2)ncc1-c1cc(C(F)(F)F)cc2[nH]ncc12	CDK2	binding, competition with immobilised ligand	1 µM	remaining binding	94%
O=C(Nc1cnn(-c2csc(C(=O)NC3COC3)c2)c1)Nc1c(F)cccc1Cl	Cyclin-dependent kinase 2, with cyclin E2 (CDK2, Homo sapiens, UniProt P24941)	enzyme activity, inhibitor	5 µM	remaining activity	98.9%
CSc1cccnc1N1CCN(Cc2nc3ccccc3[nH]2)CC1	CDK2	cell-free assay, competition with immobilised ligand	1 µM	remaining binding	95%
O=C(Nc1cnn(-c2csc(C(=O)NC3COC3)c2)c1)Nc1ccccc1Cl	CDK2 with cyclin A	enzyme activity, inhibitor	5 µM	remaining activity	93.6%
O=C1Nc2ccc(Cl)cc2C1=Cc1cc(Cl)c(O)c(Cl)c1	CDK2 with cyclin E	cell-free assay	0.5 µM	remaining signal	90%
CC1(C)NC(=O)c2[nH]c3c(Cl)c(Cl)ccc3c2C1C#N (stereo not drawn)	CDK2	thermal stability, DSF	10 µM	ΔTm	-0.3 °C
N#Cc1c(NC(=O)c2cccc3ccccc23)sc2c1CCCC2	CDK2 with cyclin E	cell-free assay	0.5 µM	remaining signal	89.1%
CCS(=O)(=O)c1cc2cc(C[C@@](O)(CC(C)(C)c3ccc(F)cc3C(N)=O)C(F)(F)F)[nH]c2cn1	CDK2	cell-free assay, competition with immobilised ligand	1 µM	remaining binding	96%
O=C1Cc2c([nH]c3ccc([N+](=O)[O-])cc23)-c2ccccc2N1	CDK2 with cyclin A	cell-free assay	0.5 µM	remaining signal	8.37%
Cn1c2c(c3ccc(Cl)c(Cl)c31)C(C#N)C1(CCOCC1)NC2=O (stereo not drawn)	CDK2	thermal stability, DSF	10 µM	ΔTm	0 °C
N#CCCc1ccc2c(c1)-c1[nH]c3ccc([N+](=O)[O-])cc3c1CC(=O)N2	CDK2 with cyclin A	cell-free assay	0.5 µM	remaining signal	2.93%
Cn1c2c(Cl)c(Cl)ccc2c2cn[nH]c(=O)c21	CDK2	thermal stability, DSF	10 µM	ΔTm	0.6 °C
NS(=O)(=O)c1cc(NC(=O)Cc2ccccc2)ccc1Oc1cccc(Cl)c1	CDK2	cell-free assay, competition with immobilised ligand	1 µM	remaining binding	100%
O=C1NC(=O)c2cc(Nc3ccc(F)cc3)c(Nc3ccc(F)cc3)cc21	CDK2 with cyclin A	cell-free assay	0.5 µM	remaining signal	95.3%
Cc1ccc(C(=O)NCc2ccsc2)cc1C#Cc1cn(C(C)C)c2ncnc(N)c12	CDK2 with cyclin E	enzyme activity, inhibitor	1 µM	activity vs control	108%
CN(c1ccnc(CNc2nc(Nc3ccc4c(c3)CC(=O)N4)ncc2C(F)(F)F)n1)S(C)(=O)=O	CDK2	cell-free assay, competition with immobilised ligand	1 µM	remaining binding	89%
Cc1sc(C(=O)NC2COC2)cc1-n1cc(NC(=O)Nc2c(F)cccc2Cl)cn1	CDK2 with cyclin E	enzyme activity, inhibitor	10 µM	remaining activity	106%

SMILES	target	test	conditions	measurement	result
Cn1c2c(c3ccc(Cl)c(Cl)c31)C(C#N)C(C)(C)NC2=O (stereo not drawn)	CDK2	thermal stability, DSF	10 µM	ΔTm	0.5 °C
CC(C)(O)[C@H]1CC[C@H](Nc2ccc3ncc(-c4cccc(C(F)(F)F)c4)n3n2)CC1	Cyclin-dependent kinase 2, with cyclin A1 (CDK2, Homo sapiens, UniProt P24941)	enzyme activity, inhibitor	1 µM	remaining activity	78.5%
Cc1ccc(NC(=O)c2ccc(C)c(C(F)(F)F)c2)cc1C#Cc1nn(C2CCC(O)CC2)c2ncnc(N)c12 (stereo not drawn)	CDK2 with cyclin E	cell-free assay	10 µM	remaining signal	102%
COc1cc2c(cc1OC)-c1[nH]nc(Nc3cccc(F)c3)c1C2	CDK2 with cyclin A	cell-free assay	0.5 µM	remaining signal	87.5%
CN(C(=O)c1ccccc1)c1cc(N(C)c2ccc3c(c2)CCc2ccc(C(=O)NCCN4CCOCC4)cc2C3=O)ccc1F	CDK2	cell-free assay, competition with immobilised ligand	1 µM	remaining binding	96%
Cc1cc(NC(=O)c2cccc3cc(-c4cccc5[nH]nc(N)c45)ccc23)ccc1F	CDK2 with cyclin E	enzyme activity, inhibitor	0.1 µM	activity vs control	103%
Cn1c2c(c3ccc(Cl)c(Cl)c31)C(C#N)C1(CCNCC1)NC2=O (racemic)	CDK2	thermal stability, DSF	10 µM	ΔTm	0.1 °C
CC(C)[C@H](CO)Nc1nc(Nc2cccc(Cl)c2)c2ncn(C(C)C)c2n1	CDK2 with cyclin E	cell-free assay	0.5 µM	remaining signal	9.88%
FC(F)(F)Oc1cccc(-c2cnc3ccc(-c4ccncc4)nn23)c1	CDK2 with cyclin A	enzyme activity, inhibitor, radiometric	1 µM	activity vs control	26%
Cn1c2c(Cl)c(Cl)ccc2c2cc[nH]c(=O)c21	CDK2	thermal stability, DSF	10 µM	ΔTm	0.6 °C
CCC(=O)N[C@@H]1CC[C@H](C(=O)N(C)c2ccc(-c3nc4ccccc4o3)cc2)C1	CDK2	cell-free assay, competition with immobilised ligand	1 µM	remaining binding	100%
CS(=O)(=O)CCNCc1ccc(-c2ccc3ncnc(Nc4ccc(OCc5cccc(F)c5)c(Cl)c4)c3c2)o1	CDK2 with cyclin E	cell-free assay	0.5 µM	remaining signal	98.8%
Cn1cc(Cl)c2c(Oc3c(F)cc(Nc4cc(Cl)nc(N)n4)cc3F)ccnc21	CDK2	cell-free assay, competition with immobilised ligand	0.1 µM	remaining binding	100%
CC(C)c1ccc(NC(=O)c2cccs2)c(-c2nc3ccccc3[nH]c2=O)c1	CDK2 with cyclin A	enzyme activity, inhibitor	1 µM	activity vs control	96%
Cn1c2c(Cl)c(Cl)ccc2c2cc(N)[nH]c(=O)c21	CDK2	thermal stability, DSF	10 µM	ΔTm	2.2 °C
Nc1ncnc2occ(-c3ccc(NC(=O)Nc4cc(C(F)(F)F)ccc4F)cc3)c12	CDK2	cell-free assay, inhibitor	20 µM	remaining signal	0.1%
